Active and inactive are the calls of the source.
What was measured:
Format in all cases: functional, organism-based
UACC-62 = assay: Antitumor activity against human UACC62 cells implanted intraperitoneally in mouse assessed as inhibition of tumor cell growth at 1.6 to 2.4 mg/kg, ip administered on day 1 to 4 measured on day 5 by hollow fiber assay
Procedure, shortened: (§1)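 Human tumour cell lines from a standard 12-line panel encapsulated in polyvinylidene fluoride hollow fibres (500,000 Da exclusion), implanted intraperitoneally or subcutaneously in mice; drug given IP at 2.4 and 1.6 mg/kg/dose on days 1–4; fibres retrieved and viable cell mass determined day 5; T/C versus vehicle-only injected controls.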

SF-295 = assay: Antitumor activity against human SF295 cells implanted intraperitoneally in mouse assessed as inhibition of tumor cell growth at 1.6 to 2.4 mg/kg, ip administered on day 1 to 4 measured on day 5 by hollow fiber assay; procedure, shortened: as §1
COLO 205 = assay: Antitumor activity against human COLO205 cells implanted intraperitoneally in mouse assessed as inhibition of tumor cell growth at 1.6 to 2.4 mg/kg, ip administered on day 1 to 4 measured on day 5 by hollow fiber assay; procedure, shortened: as §1
NCI-H23 = assay: Antitumor activity against human NCI-H23 cells implanted intraperitoneally in mouse assessed as inhibition of tumor cell growth at 1.6 to 2.4 mg/kg, ip administered on day 1 to 4 measured on day 5 by hollow fiber assay; procedure, shortened: as §1
MDA-MB-231 = assay: Antitumor activity against human MDA-MB-231 cells implanted intraperitoneally in mouse assessed as inhibition of tumor cell growth at 1.6 to 2.4 mg/kg, ip administered on day 1 to 4 measured on day 5 by hollow fiber assay; procedure, shortened: as §1
NCI-H522 = assay: Antitumor activity against human NCI-H522 cells implanted intraperitoneally in mouse assessed as inhibition of tumor cell growth at 1.6 to 2.4 mg/kg, ip administered on day 1 to 4 measured on day 5 by hollow fiber assay; procedure, shortened: as §1
U-251 = assay: Antitumor activity against human U251 cells implanted intraperitoneally in mouse assessed as inhibition of tumor cell growth at 1.6 to 2.4 mg/kg, ip administered on day 1 to 4 measured on day 5 by hollow fiber assay; procedure, shortened: as §1
Homo sapiens = assay: Antitumor activity against human […] cells implanted intraperitoneally in mouse assessed as inhibition of tumor cell growth at 1.6 to 2.4 mg/kg, ip administered on day 1 to 4 measured on day 5 by hollow fiber assay; procedure, shortened: as §1
LOX IMVI = assay: Antitumor activity against human LOXIMVI cells implanted intraperitoneally in mouse assessed as inhibition of tumor cell growth at 1.6 to 2.4 mg/kg, ip administered on day 1 to 4 measured on day 5 by hollow fiber assay; procedure, shortened: as §1
MDA-MB-435 = assay: Antitumor activity against human MDA-MB-435 cells implanted intraperitoneally in mouse assessed as inhibition of tumor cell growth at 1.6 to 2.4 mg/kg, ip administered on day 1 to 4 measured on day 5 by hollow fiber assay; procedure, shortened: as §1
OVCAR-5 = assay: Antitumor activity against human OVCAR5 cells implanted intraperitoneally in mouse assessed as inhibition of tumor cell growth at 1.6 to 2.4 mg/kg, ip administered on day 1 to 4 measured on day 5 by hollow fiber assay; procedure, shortened: as §1
SW-620 = assay: Antitumor activity against human SW620 cells implanted intraperitoneally in mouse assessed as inhibition of tumor cell growth at 1.6 to 2.4 mg/kg, ip administered on day 1 to 4 measured on day 5 by hollow fiber assay; procedure, shortened: as §1

Measured: TGI

C/C=C1\NC(=O)[C@H]2CSSCC/C=C/[C@H](CC(=O)N[C@H](C(C)C)C(=O)N2)OC(=O)[C@H](C(C)C)NC1=O
active: all assays above
